# Tests used:
# [1] = system: SK-OV-3; test: Anticancer activity against human SKOV3 cells after 72 hrs by MTT assay; conditions: SK-OV-3, 72 h
# [2] = system: HL-60; test: Anticancer activity against human HL60 cells after 48 hrs by MTT assay; conditions: HL-60, 48 h
# [3] = system: CCRF S-180; test: Antitumor activity against mouse S180 cells xenografted in Kunming mouse assessed as tumor growth inhibition rate at 20 mg/kg, po administered for 10 days relative to control; type: functional; conditions: CCRF S-180, 240 h
# How it was run: (§1)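 Tumour cells taken in exponential growth and inoculated subcutaneously into the right flank axilla. Mice randomised, 10 per group. Compound in 0.5% CMC-Na given intragastrically daily for 10 days. Solvent control got an equal volume of vehicle; positive control got cyclophosphamide 20 mg/kg i.p. in saline. Tumours weighed at sacrifice; inhibition rate calculated against solvent control.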
# [4] = Lipophilicity, log P of the compound; type: physicochemical; conditions: octanol/water
# [5] = system: HepG2; test: Anticancer activity against human HepG2 cells after 72 hrs by MTT assay; conditions: HepG2, 72 h
# [6] = system: K562; test: Anticancer activity against human K562 cells after 48 hrs by MTT assay; conditions: K562, 48 h
# [7] = system: H22; test: Antitumor activity against mouse H22 cells xenografted in Kunming mouse assessed as tumor growth inhibition rate at 35 mg/kg, po administered for 10 days relative to control; type: functional; conditions: H22, 240 h
# How it was run: as §1
# [8] = system: A-431; test: Anticancer activity against human A431 cells after 72 hrs by MTT assay; conditions: A-431, 72 h
# [9] = system: CCRF S-180; test: Antitumor activity against mouse S180 cells xenografted in po dosed Kunming mouse assessed as tumor tumor growth inhibition rate administered for 10 days relative to control; type: functional, organism-based
# How it was run: as §1
# [10] = system: H22; test: Antitumor activity against mouse H22 cells xenografted in Kunming mouse assessed as tumor growth inhibition rate at 70 mg/kg, po administered for 10 days relative to control; type: functional; conditions: H22, 240 h
# How it was run: as §1
# [11] = system: Mus musculus; test: Toxicity in Kunming mouse assessed as mouse mortality at 5000 mg/kg, po administered in 24 hr duration measured after 7 days; type: organism-based; set-up: dose 5000 mg/kg, route oral; conditions: in vivo, 168 h
# How it was run: (§2)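 Acute toxicity test in Kunming mice (18–22 g), each group treated with one compound. The compound was given orally within 24 h, and mice were then monitored continuously for up to 7 days for abnormal behaviour or death.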
# [12] = system: CCRF S-180; test: Antitumor activity against mouse S180 cells xenografted in Kunming mouse assessed as tumor growth inhibition rate at 180 mg/kg, po administered for 10 days relative to control; type: functional; conditions: CCRF S-180, 240 h
# How it was run: as §1
# [13] = system: H22; test: Antitumor activity against mouse H22 cells xenografted in Kunming mouse assessed as tumor growth inhibition rate at 140 mg/kg, po administered for 10 days relative to control; type: functional; conditions: H22, 240 h
# How it was run: as §1
# [14] = system: CCRF S-180; test: Antitumor activity against mouse S180 cells xenografted in Kunming mouse assessed as tumor growth inhibition rate at 60 mg/kg, po administered for 10 days relative to control; type: functional; conditions: CCRF S-180, 240 h
# How it was run: as §1
# [15] = system: H22; test: Antitumor activity against mouse H22 cells xenografted in Kunming mouse assessed as tumor growth inhibition rate at 240 mg/kg, po administered for 10 days relative to control; type: functional; conditions: H22, 240 h
# How it was run: as §1
# [16] = system: H22; test: Antitumor activity against mouse H22 cells xenografted in Kunming mouse assessed as tumor growth inhibition rate at 20 mg/kg, po administered for 10 days relative to control; type: functional; conditions: H22, 240 h
# How it was run: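 H22 tumour cells were harvested in exponential growth and inoculated subcutaneously into the right flank axilla. Mice were randomised into groups of 10. Test compound in 0.5% CMC-Na was given intragastrically daily for 10 days. Solvent controls got an equal volume of CMC-Na, and positive controls got cyclophosphamide 20 mg/kg ip in saline. Tumours were weighed at sacrifice to give the inhibition rate.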
# [17] = system: H22; test: Antitumor activity against mouse H22 cells xenografted in Kunming mouse assessed as tumor growth inhibition rate at 80 mg/kg, po administered for 10 days relative to control; type: functional; conditions: H22, 240 h
# How it was run: as §1
# [18] = system: CCRF S-180; test: Antitumor activity against mouse S180 cells xenografted in Kunming mouse assessed as tumor growth inhibition rate at 90 mg/kg, po administered for 10 days relative to control; type: functional; conditions: CCRF S-180, 240 h
# How it was run: as §1
# [19] = system: CCRF S-180; test: Antitumor activity against mouse S180 cells xenografted in Kunming mouse assessed as tumor growth inhibition rate at 30 mg/kg, po administered for 10 days relative to control; type: functional; conditions: CCRF S-180, 240 h
# How it was run: as §1
# [20] = system: H22; test: Antitumor activity against mouse H22 cells xenografted in Kunming mouse assessed as tumor growth inhibition rate at 10 mg/kg, po administered for 10 days relative to control; type: functional; conditions: H22, 240 h
# How it was run: as §1
# [21] = system: Mus musculus; test: Toxicity in Kunming mouse assessed as mouse mortality at 4500 mg/kg, po administered in 24 hr duration measured after 7 days; type: organism-based; set-up: dose 4500 mg/kg, route oral; conditions: in vivo, 168 h
# How it was run: as §2
# [22] = system: CCRF S-180; test: Antitumor activity against mouse S180 cells xenografted in Kunming mouse assessed as tumor tumor growth inhibition rate at 10 mg/kg, po administered for 10 days relative to control; type: functional; conditions: CCRF S-180, 240 h
# How it was run: as §1
# [23] = system: H22; test: Antitumor activity against mouse H22 cells xenografted in Kunming mouse assessed as tumor growth inhibition rate at 30 mg/kg, po administered for 10 days relative to control; type: functional; conditions: H22, 240 h
# How it was run: as §1
IC50 [1] [mg/L],IC50 [2] [mg/L],logP [4],IC50 [5] [mg/L],IC50 [6] [mg/L],IC50 [8] [mg/L],SMILES,also measured
0.2,0.001,2.63,1.2,0.08,0.8,N#Cc1c(F)c(F)c2c(C(=O)c3ccccc3)c3n(c(=N)c2c1F)CCN3,–
33.9,4.7,3.21,2.4,0.7,2.1,Cc1ccc(C(=O)c2c3n(c(=N)c4c(F)c(C#N)c(F)c(F)c24)CCCN3)cc1,–
16.4,0.3,2.71,1.1,0.02,2.4,N#Cc1c(F)c(F)c2c(C(=O)c3ccccc3)c3n(c(=N)c2c1F)CCCN3,–
26.8,0.5,3.34,0.8,0.07,2,COc1ccc(C(=O)c2c3n(c(=N)c4c(F)c(C#N)c(F)c(Cl)c24)CCCN3)cc1,–
52.2,4.4,4.84,30,1.2,8,N#Cc1c(Cl)c(Cl)c2c(C(=O)c3ccc(Cl)cc3)c3n(c(=N)c2c1Cl)CCCN3,–
32.2,24.2,3.39,2.7,0.8,11,COc1ccc(C(=O)c2c3n(c(=N)c4c(Cl)c(C#N)c(Cl)c(Cl)c24)CCO3)cc1,–
–,–,–,–,–,–,O=P1(N(CCCl)CCCl)NCCCO1 (stereo not given) [CYCLOPHOSPHAMIDE ANHYDROUS],inhibition in vivo at 20 mg/kg [3]: 81.7%; inhibition in vivo at 20 mg/kg [16]: 56.2%
34.5,0.5,3.36,17.7,1,4.9,N#Cc1c(F)c(F)c2c(C(=O)c3ccc(Cl)cc3)c3n(c(=N)c2c1F)CCN3,–
50.1,1.7,3.44,38.2,1.6,40.6,CCOC(=O)c1c2n(c(=N)c3c(Cl)c(C#N)c(Cl)c(Cl)c13)CCN2,–
51.2,10.7,4.11,9.3,1.2,10.1,N#Cc1c(Cl)c(Cl)c2c(C(=O)c3ccccc3)c3n(c(=N)c2c1Cl)CCCN3,–
34.9,0.3,4,12.4,1.4,5,N#Cc1c(F)c(Cl)c2c(C(=O)c3ccc(Cl)cc3)c3n(c(=N)c2c1F)CCN3,–
0.2,0.1,2.57,0.5,1.8,1.5,COc1ccc(C(=O)c2c3n(c(=N)c4c(F)c(C#N)c(F)c(F)c24)CCO3)cc1,–
17.1,0.2,4.08,2.1,0.3,2.8,N#Cc1c(F)c(Cl)c2c(C(=O)c3ccc(Cl)cc3)c3n(c(=N)c2c1F)CCCN3,–

SMILES,IC50 [1] [mg/L],IC50 [2] [mg/L],logP [4],IC50 [5] [mg/L],IC50 [6] [mg/L],IC50 [8] [mg/L],also measured
COc1ccc(C(=O)c2c3n(c(=N)c4c(F)c(C#N)c(F)c(F)c24)CCCN3)cc1,2.6,0.02,2.7,0.8,0.01,1.1,inhibition in vivo at 20 mg/kg [3]: 35.9%; inhibition in vivo at 35 mg/kg [7]: 34.7%; inhibition [9]: Dose-dependent effect; inhibition in vivo at 70 mg/kg [10]: 45.6%; Activity [11]: Non-toxic; inhibition in vivo at 180 mg/kg [12]: 19.1%; inhibition in vivo at 140 mg/kg [13]: 29.3%; inhibition in vivo at 60 mg/kg [14]: 38%
N#Cc1c(F)c(Cl)c2c(C(=O)c3ccccc3)c3n(c(=N)c2c1F)CCCN3,1.2,0.01,3.35,0.3,0.03,0.5,inhibition in vivo at 20 mg/kg [3]: 42.8%; inhibition in vivo at 240 mg/kg [15]: 0%; inhibition in vivo at 20 mg/kg [16]: 12.1%; inhibition in vivo at 80 mg/kg [17]: 28.2%; inhibition [9]: Dose-dependent effect; Activity [11]: Non-toxic; inhibition in vivo at 180 mg/kg [12]: 52.8%; inhibition in vivo at 60 mg/kg [14]: 41.1%
CCOC(=O)c1c2n(c(=N)c3c(F)c(C#N)c(F)c(F)c13)CCN2,0.04,0.02,2.04,0.4,0.0005,3.4,inhibition in vivo at 90 mg/kg [18]: 26.6%; inhibition [9]: Dose-dependent effect; inhibition in vivo at 30 mg/kg [19]: 54.2%; inhibition in vivo at 10 mg/kg [20]: 11.4%; Activity [21]: Toxic; inhibition in vivo at 10 mg/kg [22]: 39.2%; inhibition in vivo at 30 mg/kg [23]: 27.5%
